Measurements reported in ChEMBL document CHEMBL4387722.

Experiments:
[1] = biological target: T1, Phosphotyrosine protein phosphatase (Mycobacterium tuberculosis, UniProt A0A045ISB3); test: Inhibition of Mycobacterium tuberculosis His-tagged PtpB expressed in Escherichia coli Rosetta 2 (DE3) using pNPP as substrate after 30 mins by spectrophotometric method
T1 sequence (A0A045ISB3 whole entry): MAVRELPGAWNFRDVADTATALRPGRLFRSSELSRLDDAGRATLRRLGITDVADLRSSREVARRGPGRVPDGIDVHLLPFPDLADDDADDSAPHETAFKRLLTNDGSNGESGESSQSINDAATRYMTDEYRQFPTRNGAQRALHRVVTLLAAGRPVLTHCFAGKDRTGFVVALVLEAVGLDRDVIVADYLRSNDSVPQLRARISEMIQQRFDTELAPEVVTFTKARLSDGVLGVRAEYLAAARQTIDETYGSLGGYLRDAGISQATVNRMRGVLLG

[2] = biological target: T2, Tyrosine-protein phosphatase non-receptor type 1 (Homo sapiens, UniProt P18031); test: Inhibition of human PTPN1 expressed in Escherichia coli Rosetta 2 (DE3) using pNPP as substrate after 45 mins by spectrophotometric method
T2 sequence (P18031 whole entry): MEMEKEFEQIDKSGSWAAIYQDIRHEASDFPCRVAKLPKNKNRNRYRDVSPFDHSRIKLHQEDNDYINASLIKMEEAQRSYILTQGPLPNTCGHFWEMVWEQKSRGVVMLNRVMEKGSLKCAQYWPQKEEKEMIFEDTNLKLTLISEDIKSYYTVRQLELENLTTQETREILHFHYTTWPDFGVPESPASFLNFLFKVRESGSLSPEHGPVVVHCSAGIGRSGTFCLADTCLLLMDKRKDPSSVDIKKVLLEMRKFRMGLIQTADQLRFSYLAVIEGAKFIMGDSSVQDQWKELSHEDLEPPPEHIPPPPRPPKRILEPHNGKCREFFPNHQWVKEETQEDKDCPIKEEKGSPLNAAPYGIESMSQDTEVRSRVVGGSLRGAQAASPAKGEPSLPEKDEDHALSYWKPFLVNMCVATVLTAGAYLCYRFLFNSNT

[3] = biological target: T3, Tyrosine-protein phosphatase non-receptor type 2 (Homo sapiens, UniProt P17706); test: Inhibition of human PTPN2 expressed in Escherichia coli Rosetta 2 (DE3) using pNPP as substrate after 45 mins by spectrophotometric method
T3 sequence (P17706 whole entry): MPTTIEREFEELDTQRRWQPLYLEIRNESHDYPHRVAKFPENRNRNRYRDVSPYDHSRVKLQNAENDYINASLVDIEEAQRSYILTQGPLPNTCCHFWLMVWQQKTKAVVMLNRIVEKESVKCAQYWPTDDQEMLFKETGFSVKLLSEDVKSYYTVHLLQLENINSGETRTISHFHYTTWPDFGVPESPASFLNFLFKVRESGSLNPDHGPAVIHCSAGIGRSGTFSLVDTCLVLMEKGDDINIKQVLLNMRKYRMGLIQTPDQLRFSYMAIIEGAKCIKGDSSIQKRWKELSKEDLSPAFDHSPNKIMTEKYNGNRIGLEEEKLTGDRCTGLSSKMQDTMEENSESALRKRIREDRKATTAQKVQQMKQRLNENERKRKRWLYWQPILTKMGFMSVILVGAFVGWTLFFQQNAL

[4] = biological target: T4, Tyrosine-protein phosphatase non-receptor type 5 (Homo sapiens, UniProt P54829); test: Inhibition of human PTPN5 expressed in Escherichia coli Rosetta 2 (DE3) using pNPP as substrate after 45 mins by spectrophotometric method
T4 sequence (P54829 whole entry): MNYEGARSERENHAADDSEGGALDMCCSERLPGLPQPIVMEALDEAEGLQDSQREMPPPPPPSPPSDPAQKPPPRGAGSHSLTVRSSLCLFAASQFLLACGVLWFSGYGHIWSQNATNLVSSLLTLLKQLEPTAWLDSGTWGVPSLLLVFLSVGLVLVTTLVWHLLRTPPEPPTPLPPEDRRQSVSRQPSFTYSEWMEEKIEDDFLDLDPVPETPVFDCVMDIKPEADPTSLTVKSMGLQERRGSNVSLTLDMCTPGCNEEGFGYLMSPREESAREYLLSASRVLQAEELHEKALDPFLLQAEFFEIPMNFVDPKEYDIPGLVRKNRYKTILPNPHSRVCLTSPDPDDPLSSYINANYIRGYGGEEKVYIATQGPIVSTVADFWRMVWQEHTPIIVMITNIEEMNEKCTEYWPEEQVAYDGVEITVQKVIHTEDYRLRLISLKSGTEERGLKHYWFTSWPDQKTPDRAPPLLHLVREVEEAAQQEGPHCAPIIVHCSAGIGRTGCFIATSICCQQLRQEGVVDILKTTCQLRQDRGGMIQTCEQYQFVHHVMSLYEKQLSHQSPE

[5] = system: Mycobacterium tuberculosis; test: Antitubercular activity against Mycobacterium tuberculosis H37Rv after 5 days at 200 uM relative to control; type: functional; details: 120 h
In short: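 M. tuberculosis grown in liquid culture with compound at a fixed 200 μM for 5 days. Growth inhibition expressed as percent of control.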

## COc1ccc(Cl)cc1S(=O)(=O)Nc1ccc2oc(-c3ccc(NS(=O)(=O)c4ccc(Cl)s4)cc3)nc2c1
[1]
  IC50: 6.4 µM
[2]
  IC50: 10 µM
[3]
  IC50: 9.2 µM
[4]
  IC50: 11 µM
[5]
  inhibition at 200 µM: 39%

## COC(=O)c1ccccc1S(=O)(=O)Nc1ccc(-c2nc3cc(NS(=O)(=O)c4ccccc4C(=O)OC)ccc3o2)cc1
[1]
  IC50: 11 µM
[2]
  IC50: 10 µM
[3]
  IC50: 14 µM
[4]
  IC50: 21 µM
[5]
  inhibition at 200 µM: 0%

## O=S(=O)(Nc1ccc(-c2nc3cc(NS(=O)(=O)c4ccc(Cl)s4)ccc3o2)cc1)c1cccs1
[1]
  IC50: 3.4 µM
[2]
  IC50: 4.9 µM
[3]
  IC50: 9.5 µM
[4]
  IC50: 9.3 µM
[5]
  inhibition at 200 µM: 0%

## O=S(=O)(Nc1ccc(-c2nc3cc(NS(=O)(=O)c4ccc(Cl)s4)ccc3o2)cc1)c1ccc2ncsc2c1
[1]
  IC50: 7.1 µM
[2]
  IC50: 7.9 µM
[3]
  IC50: 11 µM
[4]
  IC50: 13 µM
[5]
  inhibition at 200 µM: 33%

## O=S(=O)(Nc1ccc(-c2nc3cc(NS(=O)(=O)c4cccc(Br)c4)ccc3o2)cc1)c1cccc(Br)c1
[1]
  IC50: 0.79 µM
[2]
  IC50: 14 µM
[3]
  IC50: 11 µM
[4]
  IC50: 11 µM
[5]
  inhibition at 200 µM: 17%

## O=S(=O)(Nc1ccc(-c2nc3cc(NS(=O)(=O)c4cccc(Cl)c4)ccc3o2)cc1)c1cccc(Cl)c1
[1]
  IC50: 2.3 µM
[2]
  IC50: 16 µM
[3]
  IC50: 17 µM
[4]
  IC50: 13 µM
[5]
  inhibition at 200 µM: 0%

## Cc1cccc(S(=O)(=O)Nc2ccc(-c3nc4cc(NS(=O)(=O)c5cccc(C)c5)ccc4o3)cc2)c1
[1]
  IC50: 5.8 µM
[2]
  IC50: 13 µM
[3]
  IC50: 17 µM
[4]
  IC50: 16 µM
[5]
  inhibition at 200 µM: 0%

## COC(=O)c1cccc(S(=O)(=O)Nc2ccc(-c3nc4cc(NS(=O)(=O)c5cccc(C(=O)OC)c5)ccc4o3)cc2)c1
[1]
  IC50: 5.8 µM
[2]
  IC50: 17 µM
[3]
  IC50: 13 µM
[4]
  IC50: 16 µM
[5]
  inhibition at 200 µM: 0%

## Cc1ccc(S(=O)(=O)Nc2ccc(-c3nc4ccc(NS(=O)(=O)c5ccc(C)cc5)cc4[nH]3)cc2)cc1
[1]
  IC50: 23 µM
[2]
  IC50: 15 µM
[3]
  IC50: 22 µM
[4]
  IC50: 13 µM
[5]
  inhibition at 200 µM: 14%

## O=[N+]([O-])c1cccc(S(=O)(=O)Nc2ccc(-c3nc4cc(NS(=O)(=O)c5cccc([N+](=O)[O-])c5)ccc4o3)cc2)c1
[1]
  IC50: 9.1 µM
[2]
  IC50: 14 µM
[3]
  IC50: 29 µM
[4]
  IC50: 24 µM
[5]
  inhibition at 200 µM: 0%

## O=c1ccc2cc(S(=O)(=O)Nc3ccc(-c4nc5cc(NS(=O)(=O)c6ccc(Cl)s6)ccc5o4)cc3)ccc2o1
[1]
  IC50: 5.5 µM
[2]
  IC50: 8.4 µM
[3]
  IC50: 17 µM
[4]
  IC50: 15 µM
[5]
  inhibition at 200 µM: 0%

## O=c1ccc2cc(S(=O)(=O)Nc3ccc(-c4nc5cc(NS(=O)(=O)c6ccc7oc(=O)ccc7c6)ccc5o4)cc3)ccc2o1
[1]
  IC50: 8.7 µM
[2]
  IC50: 6.3 µM
[3]
  IC50: 9.1 µM
[4]
  IC50: 17 µM
[5]
  inhibition at 200 µM: 23%

## O=S(=O)(Nc1ccc(-c2nc3cc(NS(=O)(=O)c4cccc(C(F)(F)F)c4)ccc3o2)cc1)c1cccc(C(F)(F)F)c1
[1]
  IC50: 2.9 µM
[2]
  IC50: 12 µM
[3]
  IC50: 12 µM
[4]
  IC50: 16 µM
[5]
  inhibition at 200 µM: 0%

## O=S(=O)(Nc1ccc2oc(-c3ccc(NS(=O)(=O)c4cccc5ccccc45)cc3)nc2c1)c1ccc(Cl)s1
[1]
  IC50: 2.7 µM
[2]
  IC50: 5.4 µM
[3]
  IC50: 15 µM
[4]
  IC50: 9.1 µM
[5]
  inhibition at 200 µM: 0%

## O=C(O)c1cccc(S(=O)(=O)Nc2ccc(-c3nc4cc(NS(=O)(=O)c5cccc(C(=O)O)c5)ccc4o3)cc2)c1
[1]
  IC50: 9.9 µM
[2]
  IC50: > 100 µM
[3]
  IC50: > 100 µM
[4]
  IC50: > 100 µM
[5]
  inhibition at 200 µM: 7%

## CCc1ccc(S(=O)(=O)Nc2ccc3oc(-c4ccc(NS(=O)(=O)c5ccc(Cl)s5)cc4)nc3c2)cc1
[1]
  IC50: 7.1 µM
[2]
  IC50: 11 µM
[3]
  IC50: 15 µM
[4]
  IC50: 15 µM
[5]
  inhibition at 200 µM: 0%

## CCc1ccc(S(=O)(=O)Nc2ccc(-c3nc4cc(NS(=O)(=O)c5ccc(Cl)s5)ccc4o3)cc2)cc1
[1]
  IC50: 6.5 µM
[2]
  IC50: 14 µM
[3]
  IC50: 12 µM
[4]
  IC50: 12 µM
[5]
  inhibition at 200 µM: 11%

## O=S(=O)(Nc1ccc(-c2nc3cc(NS(=O)(=O)c4ccc5nsnc5c4)ccc3o2)cc1)c1ccc2nsnc2c1
[1]
  IC50: 6.4 µM
[2]
  IC50: 8 µM
[3]
  IC50: 11 µM
[4]
  IC50: 11 µM
[5]
  inhibition at 200 µM: 0%

## Cc1ccc(S(=O)(=O)Nc2ccc(-c3nc4cc(NS(=O)(=O)c5ccc(C)cc5)ccc4o3)cc2)cc1
[1]
  IC50: 6.9 µM
[2]
  IC50: 14 µM
[3]
  IC50: 18 µM
[4]
  IC50: 14 µM
[5]
  inhibition at 200 µM: 0%

## O=S(=O)(Nc1ccc(-c2nc3cc(NS(=O)(=O)c4ccc(Cl)s4)ccc3o2)cc1)c1ccc(F)c(C(F)(F)F)c1
[1]
  IC50: 6.8 µM
[2]
  IC50: 8.6 µM
[3]
  IC50: 8.5 µM
[4]
  IC50: 14 µM
[5]
  inhibition at 200 µM: 0%

## O=S(=O)(Nc1ccc(-c2nc3cc(NS(=O)(=O)c4ccccc4Cl)ccc3o2)cc1)c1ccccc1Cl
[1]
  IC50: 6.4 µM
[2]
  IC50: 16 µM
[3]
  IC50: 22 µM
[4]
  IC50: 17 µM
[5]
  inhibition at 200 µM: 0%

## O=S(=O)(Nc1ccc(-c2nc3cc(NS(=O)(=O)c4cccc5nonc45)ccc3o2)cc1)c1ccc(Cl)s1
[1]
  IC50: 8.6 µM
[2]
  IC50: 16 µM
[3]
  IC50: 25 µM
[4]
  IC50: 19 µM
[5]
  inhibition at 200 µM: 14%

## O=S(=O)(Nc1ccc2oc(-c3ccc(NS(=O)(=O)c4ccc(Cl)s4)cc3)nc2c1)c1ccc(Cl)c(Cl)c1
[1]
  IC50: 3.3 µM
[2]
  IC50: 7.6 µM
[3]
  IC50: 13 µM
[4]
  IC50: 11 µM
[5]
  inhibition at 200 µM: 0%

## O=S(=O)(Nc1ccc(-c2nc3cc(NS(=O)(=O)c4ccc(Cl)cc4)ccc3o2)cc1)c1ccc(Cl)cc1
[1]
  IC50: 4.3 µM
[2]
  IC50: 8.1 µM
[3]
  IC50: 19 µM
[4]
  IC50: 12 µM
[5]
  inhibition at 200 µM: 0%

## O=[N+]([O-])c1ccc(S(=O)(=O)Nc2ccc(-c3nc4cc(NS(=O)(=O)c5ccc([N+](=O)[O-])cc5)ccc4o3)cc2)cc1
[1]
  IC50: 6.2 µM
[2]
  IC50: 27 µM
[3]
  IC50: 28 µM
[4]
  IC50: 18 µM
[5]
  inhibition at 200 µM: 0%

## Cc1ccccc1S(=O)(=O)Nc1ccc(-c2nc3cc(NS(=O)(=O)c4ccccc4C)ccc3o2)cc1
[1]
  IC50: 4.9 µM
[2]
  IC50: 12 µM
[3]
  IC50: 18 µM
[4]
  IC50: 14 µM
[5]
  inhibition at 200 µM: 0%

## O=[N+]([O-])c1ccccc1S(=O)(=O)Nc1ccc(-c2nc3cc(NS(=O)(=O)c4ccccc4[N+](=O)[O-])ccc3o2)cc1
[1]
  IC50: 10 µM
[2]
  IC50: 28 µM
[3]
  IC50: 28 µM
[4]
  IC50: 29 µM
[5]
  inhibition at 200 µM: 39%

## O=S(=O)(Nc1ccc(-c2nc3cc(NS(=O)(=O)c4cccc5ccccc45)ccc3o2)cc1)c1ccc(Cl)s1
[1]
  IC50: 2.2 µM
[2]
  IC50: 6.5 µM
[3]
  IC50: 7.3 µM
[4]
  IC50: 5.1 µM
[5]
  inhibition at 200 µM: 12%

## O=S(=O)(Nc1ccc(-c2nc3cc(NS(=O)(=O)c4ccc5ccccc5c4)ccc3o2)cc1)c1ccc2ccccc2c1
[1]
  IC50: 4.4 µM
[2]
  IC50: 4.3 µM
[3]
  IC50: 24 µM
[4]
  IC50: 6.2 µM
[5]
  inhibition at 200 µM: 0%
